# Screening data as filed in PubChem.
# M4 PAM: CHRM4 positive allosteric modulation; CHO-K1 hM4/Gqi5, Fluo-8 calcium fluorescence, ACh EC20; 0% = ACh EC20, 100% = maximal ACh; hit rate 0.4% among 360,000; activation, % at 3 µM;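 active means activation above its plate's cutoff, the mean activation of sample wells plus 3 SD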
# CHRM4 antagonist: CHRM4 antagonism in calcium assay; P08173; CHO-hM4 cells, ACh EC80, Fluo-8 calcium fluorescence; inhibition, % at 3 µM; hit rate 0.73% among 360,000; AID 624125;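 active means inhibition above its plate's cutoff, the mean inhibition of sample wells plus 3 SD, cut at about 27% in these data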
# CHRM5 antagonist: antagonists of human muscarinic M5 receptor (CHRM5) | AID 624040 | inhibition, % at 3 µM | CHO-hM5 cells, Fluo-8 calcium fluorescence, ACh EC80 | hit rate 0.59% among 360,000;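 active means inhibition above a per-plate cutoff, the mean of that plate's test compounds plus 3 SD, cut at about 27% in these data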
# Target sequence (P08912 whole entry, looked up): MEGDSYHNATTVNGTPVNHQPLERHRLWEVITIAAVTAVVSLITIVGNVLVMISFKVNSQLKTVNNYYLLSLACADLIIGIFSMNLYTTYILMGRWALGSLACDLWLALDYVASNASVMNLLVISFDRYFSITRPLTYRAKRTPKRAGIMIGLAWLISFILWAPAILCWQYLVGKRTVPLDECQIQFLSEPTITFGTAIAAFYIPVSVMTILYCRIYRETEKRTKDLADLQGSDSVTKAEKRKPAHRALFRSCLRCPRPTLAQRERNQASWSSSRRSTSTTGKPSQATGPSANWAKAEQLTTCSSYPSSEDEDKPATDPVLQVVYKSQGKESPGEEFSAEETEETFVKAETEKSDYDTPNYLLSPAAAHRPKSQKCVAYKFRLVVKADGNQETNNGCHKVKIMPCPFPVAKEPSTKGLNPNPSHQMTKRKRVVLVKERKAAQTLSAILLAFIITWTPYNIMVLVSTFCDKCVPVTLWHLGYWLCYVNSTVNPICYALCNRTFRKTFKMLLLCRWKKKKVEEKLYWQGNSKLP
# CHRM4 agonist: CHRM4 agonism in calcium assay; hit rate 0.14% among 360,000; activation, % at 3 µM; P08173; CHO-K1 hM4/Gqi5, Fluo-8 calcium fluorescence; vehicle 0%, full acetylcholine response 100%;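 active means activation above the run mean over all test wells plus 3 SD, cut at about 32% in these data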;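 further: peak over basal fluorescence ratio per well then scaled between controls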
# CHRM5 PAM: positive allosteric modulators of human muscarinic M5 receptor | CHO-K1 hM5, Fluo-8 calcium, ACh EC20 PAM; 0% = ACh EC20, 100% = ACh EC100 | hit rate 0.3% among 360,000 | AID 624038 | activation, % at 3 µM;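 active means activation above the run cutoff, the mean activation of all test compounds plus 3 SD, cut at about 18% in these data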
#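 System: CHO-K1 hM5 cells. Reagent: acetylcholine, EC20 level. Compound dosing: single dose, 3 µM nominal final test concentration. Timing: Post-acetylcholine fluorescence recording 140 s. Detection: Fluo-8 calcium fluorescence. Read-out: % activation, ACh-normalized. Benchmarks: ACh EC20 and EC100 wells. Repeats: singlicate, one well per test compound.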
# M5 ag: CHRM5 agonism in calcium assay | hit rate 0.19% among 360,000 | CHO-K1 hM5 cells, Fluo-8 calcium fluorescence; 0% DMSO wells, 100% maximal acetylcholine response | P08912 | AID 624037 | activation, % at 3 µM;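 active means activation above the run's mean over test compounds plus 3 SD, cut at about 23% in these data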;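 further: signal is peak over basal fluorescence ratio across the kinetic read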
# Numbers stand for hits; . = inactive. In the library only some 1.8% were active in any assay of this set; here they are far more common.
SMILES,M4 PAM,CHRM4 antagonist,CHRM5 antagonist,CHRM4 agonist,CHRM5 PAM,M5 ag
CCn1cc2nc(SCC(=O)Nc3ccc(F)cc3F)n(Cc3ccccc3)c(=O)c2n1,.,.,.,.,.,.
COc1cccc2c(=O)n(CC(=O)NCCc3ccccc3)ccc12,.,29,.,.,.,.
COCCn1c(SCC(=O)Nc2ccc(NC(=O)c3ccco3)c(OC)c2)nc2ccccc2c1=O,20,.,.,.,.,.
CN(CC(=O)Nc1ccc(C#N)cc1)Cc1ccc(Cl)c(Cl)c1,.,43,.,.,.,.
COCCCn1c(SCC(=O)NC(C)C)nnc1-c1ccccc1,.,.,.,.,19,.
COc1ccc(OCCOC(=O)C(C)NS(=O)(=O)c2ccc(NC(C)=O)cc2)cc1 (configuration not stated),.,.,.,.,.,.
CCc1ccccc1N(CC(=O)NC(C)c1ccccc1)S(C)(=O)=O (configuration not stated),.,.,.,.,.,.
Cc1ccc(NS(=O)(=O)c2ccc(C(=O)N3CCCCCC3)cc2)cc1,.,.,.,.,.,.
C[C@@H](CN1CCC[C@H]1CN1C(N)=NC[C@@H]1Cc1ccccc1)N1C[C@@H](Cc2ccccc2)N(CCc2ccc(Cl)c(Cl)c2)C1=N,.,.,39,.,.,.
COCCn1c(SCC(=O)NCc2ccccc2)nnc1-c1ccco1,18,.,.,.,.,.
O=C(NCc1ccccc1)c1ccc(S(=O)(=O)NCc2ccco2)cc1,.,.,.,.,.,.
CCCSc1nnc(CNC(=O)C23CC4CC(CC(C4)C2)C3)n1Cc1ccccc1,.,.,.,.,.,.
O=C(O)c1ccccc1Cc1nc2cc(Cl)ccc2c(=O)[nH]1,.,.,.,.,.,.
CCOc1cccc(-c2c(C(=O)N/N=C/c3ccncc3)nnn2-c2nonc2N)c1,.,.,.,.,.,.
COCCNC(=O)C1(C)CCCN(C(=O)Cc2ccc3ccccc3c2)C1 (configuration not stated),17,.,.,.,.,.
CN1CCC2(CC1)N=C(c1ccc(F)cc1)C(=S)N2C(=O)c1ccccc1,.,.,40,.,.,.
COc1ccc(N=C2CCS(=O)(=O)c3sccc32)cc1,.,.,.,.,.,.
CC(=O)SCC[N+](C)(C)C,.,.,.,.,.,63
COC(=O)C1=C(C)OC(N)=C(C#N)C1c1cc2cc(C)ccc2nc1Cl (configuration not stated),.,.,.,.,.,26
CCN(CC(=O)Nc1ccc(OC)cc1)C(=O)Cc1cccs1,.,.,.,.,.,.
O=C(NNS(=O)(=O)c1ccc([N+](=O)[O-])cc1)C(=O)Nc1cccc(C(=O)O)c1,19,.,.,.,.,.
COc1ccc(CNC(=O)CN(Cc2ccc(F)cc2)C(=O)CCC(=O)Nc2nccs2)cc1,.,.,.,.,.,.
Cc1[nH]c(=O)c(C#N)c(C)c1CCC(=O)Nc1cc(S(C)(=O)=O)ccc1Cl,20,.,.,.,.,.
CC1(C)CC(N2CCN(Cc3ccccc3)CC2)=CC(=[N+]2CCCCC2)C1,.,.,.,.,.,.
CC1CCCN(CC(=O)N2c3ccccc3Sc3ccccc32)C1 (configuration not stated),.,33,30,.,.,.
SMILES,M4 PAM,CHRM4 antagonist,CHRM5 antagonist,CHRM4 agonist,CHRM5 PAM,M5 ag
Cc1ccc(Nc2nc(-c3c(C)nc4ccccn34)cs2)cc1,.,27,.,.,.,.
O=C(Nc1ccc(Cl)cc1)[C@@H]1[C@@H]2C(=O)N(c3ccc4ccccc4c3)C(=O)[C@@H]2[C@H]2C=CC=NN21,.,.,.,.,32,.
CC(=O)NS(=O)(=O)c1ccc(NC(=O)C2c3ccccc3Oc3ccccc32)cc1,.,.,.,.,22,.
COc1ccc(C(=O)OC2CCN(C)CC2)cc1,31,.,.,.,.,.
COc1ccccc1-n1c(C)nc2cc(C(=O)O)ccc21,.,.,.,.,19,.
Cc1ccc(-n2c(=O)c3sccc3n(CC(=O)NCc3ccco3)c2=O)cc1F,.,.,.,.,.,.
COc1ccccc1C(=O)NC(=O)COC(=O)c1ccc(Br)o1,.,.,.,.,.,.
O=C(/C(=C/c1ccc(Cl)cc1)c1nc2ccccc2[nH]1)c1ccccc1,.,38,.,.,.,.
CCOC(=O)CCc1c(C)c2ccc3c(c2oc1=O)CN(CCCO)CO3,.,.,.,.,.,.
O=S(=O)(CCc1nc2ccccc2[nH]1)c1ccc(Cl)cc1,22.9,.,.,.,.,.
Cc1nc(N)sc1-c1csc(Nc2ccccn2)n1,.,28,.,.,.,.
Cc1ccccc1OCC(=O)NCC(=O)N/N=C/c1ccc(Br)o1,.,.,.,.,20,.
CCOc1ccc(S(=O)(=O)n2nc(C)c(S(=O)(=O)N3CCOCC3)c2C)cc1,.,.,.,.,.,.
COc1ccc(Cl)cc1NC(=O)C/C(C)=N/NC(=O)COc1ccc(C)cc1,.,.,.,.,.,.
Cc1c(N2CCCC2)cc2c(c1N)C(C)(C)CC2(C)C,.,.,.,.,.,.
COC(=O)c1ccc(Oc2ccc3nnc(C)n3n2)cc1,.,.,.,.,.,.
CNC(=O)c1ccc(NC(=O)C2CCN(c3ncnc4sc(C)c(C)c34)CC2)cc1,.,70.4,.,71.6,.,.
Cc1cccc(CSC(=N)N)c1,.,.,.,.,.,.
O=C(NCCc1ccccn1)c1ccc(OC2CCN(Cc3ccccn3)CC2)cc1,.,.,.,.,.,.
CC(C)CCNC(=O)CN(Cc1ccco1)C(=O)CCC(=O)Nc1nccs1,.,.,.,.,.,.
CCN(CC)CCCn1c(C)cc2c(c1=O)C(c1cc(OC)c(OC)cc1OC)C(C#N)=C(N)O2 (configuration not stated),.,30,.,.,.,.
NC(=O)c1oc2ccccc2c1NC(=O)c1ccc(F)cc1,.,39,.,.,.,.
CCCCCc1ccc(OCCCC[n+]2ccc(C)cc2)c(CCCCC)c1,.,48,.,.,.,.
COc1ccc(CN(C)C(C)C(=O)Nc2ccc(S(=O)(=O)N3CCCCC3)cc2)c(OC)c1 (configuration not stated),.,26,.,.,.,.
Cc1nc2ccc(NS(=O)(=O)c3ccc(F)c(F)c3)cc2s1,.,.,.,.,.,.
